From ChEMBL document CHEMBL3826964, “Structure-based design and synthesis of triazole-based macrocyclic inhibitors of norovirus protease: Structural, biochemical, spectroscopic, and antiviral studies” (Eur J Med Chem, 2016) come the findings set out here.

Data set [1] can be described thus: Cytotoxicity against human HG23 cells after 72 hrs by CytoTox-96 non-radioactive cytotoxicity assay. The data set is classed as cell-based. The following applies: hg23, 72 h.
Data set [2] relates to Norovirus. Nature of the data set: Antiviral activity against HG23 cells harboring Norovirus replicon assessed as decrease in viral RNA level measured after 48 hrs by qRT-PCR analysis. In kind it is functional, cell-based. The following applies: HG23, 48 h. A digest of the protocol:
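One-day-old HG23 cells (Norwalk virus replicon-bearing) exposed to 1.0–100 μM compound for 48 h; total RNA extracted and norovirus RNA quantified by qRT-PCR, normalized to β-actin. Percent reduction versus mock-treated cells used to calculate EC50; at least two independent experiments.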
(In antiviral work, replicon cells carry a viral genome segment that copies itself.)

The term CC50 denotes the concentration at which the toxic effect on the cells reaches its halfway point. In general, EC50 refers to the concentration at which the effect is half-maximal.

On to `CC(C)C[C@@H]1NC(=O)[C@@H](NC(=O)OCc2ccccc2)Cc2cn(nn2)CCNC(=O)CC[C@@H](C=O)NC1=O`, for which the CC50 in data set [1] was above 100 µM. In addition, the EC50 in data set [2] was 53.2 µM.
Take `CC(C)C[C@@H]1NC(=O)[C@@H](NC(=O)OCc2ccccc2)Cc2cn(nn2)CCCCCCNC(=O)CC[C@@H](C=O)NC1=O`: in data set [1], the CC50 is above 100 µM. The EC50 in data set [2] turned out to be 42.1 µM.
The like results for `O=C[C@@H]1CCC(=O)NCCCCCCn2cc(nn2)C[C@H](NC(=O)OCc2ccccc2)C(=O)N[C@@H](Cc2ccccc2)C(=O)N1` were, in that order, above 100 µM and 29.5 µM.
With `CC(C)C[C@@H]1NC(=O)[C@@H](NC(=O)OCc2ccccc2)Cc2cn(nn2)CCCCNC(=O)CC[C@@H](C=O)NC1=O`, the CC50 in data set [1] was above 100 µM. For the same compound, the EC50 in data set [2] amounted to 46.3 µM.
Take `O=C[C@@H]1CCC(=O)NCCCn2cc(nn2)C[C@H](NC(=O)OCc2ccccc2)C(=O)N[C@@H](CC2CCCCC2)C(=O)N1`: the CC50 in data set [1] is above 100 µM. Moreover, the EC50 in data set [2] was found to be 16.1 µM.
On to `O=C[C@@H]1CCC(=O)NCCCCCCn2cc(nn2)C[C@H](NC(=O)OCc2ccccc2)C(=O)N[C@@H](CC2CCCCC2)C(=O)N1`, for which the CC50 in data set [1] is above 100 µM. The EC50 in data set [2] was determined as 88.3 µM.
Take `O=C[C@@H]1CCC(=O)NCCCCn2cc(nn2)C[C@H](NC(=O)OCc2ccccc2)C(=O)N[C@@H](CC2CCCCC2)C(=O)N1`: in data set [1], the CC50 was above 100 µM. In data set [2], the EC50 is 30.5 µM.
Consider `O=C[C@@H]1CCC(=O)NCCCCCn2cc(nn2)C[C@H](NC(=O)OCc2ccccc2)C(=O)N[C@@H](CC2CCCCC2)C(=O)N1`, for which the CC50 in data set [1] was above 100 µM. For the same compound, the EC50 in data set [2] turned out to be 3.8 µM.
`O=C[C@@H]1CCC(=O)NCCn2cc(nn2)C[C@H](NC(=O)OCc2ccccc2)C(=O)N[C@@H](CC2CCCCC2)C(=O)N1`: the CC50 in data set [1] is above 100 µM. Further, the EC50 in data set [2] came to 25.5 µM.
`CC(C)C[C@@H]1NC(=O)[C@@H](NC(=O)OCc2ccccc2)Cc2cn(nn2)CCCNC(=O)CC[C@@H](C=O)NC1=O`: the CC50 in data set [1] is above 100 µM. Also, the EC50 in data set [2] worked out at 81.5 µM.
For `CC(C)C[C@@H]1NC(=O)[C@@H](NC(=O)OCc2ccccc2)CCCn2cc(nn2)CNC(=O)CC[C@@H](C=O)NC1=O`, the EC50 in data set [2] came to 8.5 µM.
Consider `CC(C)C[C@@H]1NC(=O)[C@@H](NC(=O)OCc2ccccc2)Cc2cn(nn2)CCCCCNC(=O)CC[C@@H](C=O)NC1=O`, for which the CC50 in data set [1] was above 100 µM. Besides, the EC50 in data set [2] was 6.2 µM.
